From ChEMBL document CHEMBL1949539, “Synthesis and antikinetoplastid activity of a series of N,N'-substituted diamines” (Bioorg Med Chem Lett, 2012)

Experiments:
Leishmania donovani = assay: Antileishmanial activity against Leishmania donovani S1 promastigotes after 72 hrs by alamar blue assay; format: functional, organism-based; conditions: S1, 72 h
[1] = Selectivity ratio of IC50 for african green monkey Vero cells to IC50 for Trypanosoma cruzi clone CL-Brener epimastigotes; format: ADME, cell-based; conditions: read-out: Ratio IC50
Method in brief: (§1)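 Selectivity index was calculated as the IC50 in Vero cells divided by the IC50 in the parasite.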

[2] = Selectivity ratio of IC50 for african green monkey Vero cells to IC50 for Trypanosoma brucei MITat 427 clone 221a trypomastigotes; format: ADME, cell-based; conditions: read-out: Ratio IC50; method in brief: as §1
[3] = Selectivity ratio of IC50 for african green monkey Vero cells to IC50 for Leishmania donovani S1 promastigotes; format: ADME, cell-based; conditions: Vero cells versus Leishmania donovani S1 promastigotes, read-out: Ratio IC50; method in brief: as §1
Vero [4] = assay: Cytotoxicity against african green monkey Vero cells at 4.76 ug/ml after 48 hrs by neutral red assay; format: cell-based; conditions: chlorocebus sabaeus
Trypanosoma brucei = assay: Antitrypanosomal activity against Trypanosoma brucei MITat 427 clone 221a trypomastigotes after 3 days by alamar blue assay; format: functional, organism-based; conditions: 72 h
Trypanosoma cruzi = assay: Antitrypanosomal activity against Trypanosoma cruzi clone CL-Brener epimastigotes after 14 days by alamar blue assay; format: functional, organism-based; conditions: 336 h
Vero [5] = assay: Cytotoxicity against african green monkey Vero cells after 48 hrs by neutral red assay; format: cell-based; conditions: chlorocebus sabaeus

Row | Compound | IC50 (Trypanosoma brucei) [nM] | IC50 (Trypanosoma cruzi) [nM] | IC50 (Leishmania donovani) [nM] | selectivity ratio [1] | selectivity ratio [2] | selectivity ratio [3] | Activity (Vero [4]) | IC50 (Vero [5]) [nM]
1 | COc1ccc(CNCCCNCc2ccc(OC)c(O)c2)cc1O | > 10000 | > 10000 | > 100000 | – | – | – | Non-toxic | –
2 | COc1ccc(CNCCCNCc2ccc(OC)cc2)cc1 | 2040 | > 10000 | 1240 | – | > 7 | > 12 | Non-toxic | –
3 | COc1ccc(CNCCCCCCCCCCNCc2ccc(OC)cc2)cc1 | > 10000 | 2300 | 1450 | > 5 | – | > 8 | Non-toxic | –
4 | COc1ccc(CNCCCCCCNCc2ccc(OC)c(O)c2)cc1O | > 10000 | > 10000 | 43800 | – | – | > 0.3 | Non-toxic | –
5 | c1ccc(CNCCCNCc2ccccc2)cc1 | 6450 | > 10000 | 11000 | – | > 3 | > 27 | Non-toxic | –
6 | COc1ccc(CNCCCCNCc2ccc(OC)cc2)cc1 | 3200 | > 10000 | 8520 | – | > 5 | > 2 | Non-toxic | –
7 | COc1ccc(CNCCCCCCCCNCc2ccc(OC)cc2)cc1 | 5500 | > 10000 | 1560 | – | > 2 | > 5 | Non-toxic | –
8 | COc1ccc(CNCCCCCCCCNCc2ccc(OC)c(O)c2)cc1O | 5500 | > 10000 | 44400 | – | > 2 | > 0.3 | Non-toxic | –
9 | COc1ccc(CNCCCCNCc2ccc(OC)c(O)c2)cc1O | > 10000 | > 10000 | > 100000 | – | – | – | Non-toxic | –
10 | C[C@@H]1[C@H](O)[C@@H](C)/C=C/C=C/C=C/C=C/C=C/C=C/C=C/[C@H](O[C@@H]2O[C@H](C)[C@@H](O)[C@H](N)[C@@H]2O)C[C@@H]2O[C@](O)(C[C@@H](O)C[C@@H](O)[C@H](O)CC[C@@H](O)C[C@@H](O)CC(=O)O[C@H]1C)C[C@H](O)[C@H]2C(=O)O [AMPHOTERICIN B] | – | – | 320 | – | – | – | – | –

Further compounds by falling IC50 (Trypanosoma brucei), results first:

Row | IC50 (Trypanosoma brucei) [nM] | IC50 (Trypanosoma cruzi) [nM] | Compound | IC50 (Leishmania donovani) [nM] | selectivity ratio [1] | selectivity ratio [2] | selectivity ratio [3] | Activity (Vero [4]) | IC50 (Vero [5]) [nM]
11 | 1700 | 2100 | CC1CS(=O)(=O)CCN1/N=C/c1ccc([N+](=O)[O-])o1 (centres undefined) [NIFURTIMOX] | – | – | – | – | – | –
12 | 960 | > 10000 | COc1ccc(CNCCCCCCCCCCNCc2ccc(OC)c(O)c2)cc1O | 4500 | – | > 11 | > 2 | Non-toxic | –
13 | 220 | > 10000 | COc1ccc(CNCCCCCCNCc2ccc(OC)cc2)cc1 | 6730 | – | 60 | 2 | – | 8320
14 | 190 | 810 | COc1cc(CNCCCNCc2ccc(OCc3ccccc3)c(OC)c2)ccc1OCc1ccccc1 | 230 | 8 | 35 | 29 | – | 6650
15 | 190 | 740 | COc1cc(CNCCCCCCNCc2ccc(OCc3ccccc3)c(OC)c2)ccc1OCc1ccccc1 | 210 | > 11 | > 44 | > 40 | Non-toxic | –
16 | 190 | 820 | COc1cc(CNCCCCCCCCNCc2ccc(OCc3ccccc3)c(OC)c2)ccc1OCc1ccccc1 | 220 | 6 | 24 | 21 | – | 2700
17 | 170 | 730 | COc1cc(CNCCCCNCc2ccc(OCc3ccccc3)c(OC)c2)ccc1OCc1ccccc1 | 240 | 12 | 52 | 37 | – | 2700
18 | 110 | 800 | COc1cc(CNCCCCCCCCCCNCc2ccc(OCc3ccccc3)c(OC)c2)ccc1OCc1ccccc1 | 1200 | > 10 | > 67 | > 6 | Non-toxic | –
